Experimental data: ChEMBL document CHEMBL4304822, “Mitochondrial-targeted Hsp90 C-terminal inhibitors manifest anti-proliferative activity” (Bioorg Med Chem Lett, 2019)
The source made the active and inactive calls. The calls are words filed in the database; no cut-off is given here.

What was measured:
MCF7 [1] = test: Ratio of IC50 for N-((1r,4r)-4-(4-(3-(dimethylamino)propoxy)phenyl)cyclohexyl)-3',6-dimethoxybiphenyl-3-carboxamide to IC50 for test compound for antiproliferative activity against human MCF7 cells; type: functional
MCF7 [2] = test: Antiproliferative activity against human MCF7 cells by MTT assay; type: functional, cell-based
SK-BR-3 [3] = test: Antiproliferative activity against human SKBR3 cells by MTT assay; type: functional, cell-based
PC-3 = test: Antiproliferative activity against human PC3 cells by MTT assay; type: functional, cell-based
HCT-116 = test: Antiproliferative activity against human HCT116 cells by MTT assay; type: functional, cell-based
[4] = Drug uptake in cytoplasm in human PC3 cells assessed as lowered drug accumulation incubated for 24 hrs by LC/MS analysis; type: ADME, subcellular; conditions: pc-3, 24 h
How it was run: (§1)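 PC3 cells treated for 24 h, then separated into subcellular fractions; the compound in each isolated fraction was quantified by LC-MS.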

[5] = Drug uptake in mitochondria in human PC3 cells incubated for 24 hrs by LC/MS analysis; type: ADME; conditions: pc-3, 24 h; how it was run: as §1
Heat shock protein HSP90 [6] = biological target: T1, Heat shock protein HSP90 (Homo sapiens, UniProt P07900+P08238); test: Inhibition of HSP90 […] in human SKBR3 cells assessed as induction of heat shock response by measuring increase in HSP70 protein level at 0.5 to 5 times antiproliferative IC50 incubated for 24 hrs by Western blot analysis; type: cell-based
Heat shock protein HSP90 [7] = biological target: T1, Heat shock protein HSP90; test: Inhibition of HSP90 at C-terminus in human SKBR3 cells assessed as induction of Raf1 protein degradation at 0.5 to 5 times antiproliferative IC50 incubated for 24 hrs by Western blot analysis; type: cell-based
Heat shock protein HSP90 [8] = biological target: T1, Heat shock protein HSP90; test: Inhibition of HSP90 at C-terminus in human SKBR3 cells assessed as Her2 protein degradation at 0.5 to 5 times antiproliferative IC50 incubated for 24 hrs by Western blot analysis; type: cell-based
Heat shock protein HSP90 [9] = biological target: T1, Heat shock protein HSP90; test: Inhibition of HSP90 at C-terminus in human SKBR3 cells assessed as AKT protein degradation at 0.5 to 5 times antiproliferative IC50 incubated for 24 hrs by Western blot analysis; type: cell-based
MCF7 [10] = test: Ratio of IC50 for N-(4'-(3-(dimethylamino)propoxy)biphenyl-4-yl)-3',6-dimethoxybiphenyl-3-carboxamide to IC50 for test compound for antiproliferative activity against human MCF7 cells; type: functional
SK-BR-3 [11] = test: Ratio of IC50 for N-(4'-(3-(dimethylamino)propoxy)biphenyl-4-yl)-3',6-dimethoxybiphenyl-3-carboxamide to IC50 for test compound for antiproliferative activity against human SKBR3 cells; type: functional
Heat shock protein HSP90 [12] = biological target: T1, Heat shock protein HSP90; test: Inhibition of HSP90 at C-terminus in human SKBR3 cells assessed as induction of CDK4 protein degradation at 0.5 to 5 times antiproliferative IC50 incubated for 24 hrs by Western blot analysis; type: cell-based
MCF7 [13] = test: Ratio of IC50 for N-(7-(3-(dimethylamino)propoxy)-8-methyl-2-oxo-2H-chromen-3-yl)-3',6-dimethoxybiphenyl-3-carboxamide to IC50 for test compound for antiproliferative activity against human MCF7 cells; type: functional

| SMILES | IC50 (MCF7 [2]) | IC50 (SK-BR-3 [3]) | IC50 (PC-3) | IC50 (HCT-116) | Drug uptake [4] | Drug uptake [5] | inhibition (Heat shock protein HSP90 [7]) | inhibition (Heat shock protein HSP90 [8]) | inhibition (Heat shock protein HSP90 [9]) | inhibition (Heat shock protein HSP90 [12]) | Ratio IC50 (MCF7 [1]) | Activity (Heat shock protein HSP90 [6]) | Ratio IC50 (MCF7 [10]) | Ratio IC50 (SK-BR-3 [11]) | Ratio IC50 (MCF7 [13]) |
| --- | --- | --- | --- | --- | --- | --- | --- | --- | --- | --- | --- | --- | --- | --- | --- |
| COc1cccc(-c2cc(C(=O)Nc3ccc(-c4ccc(OCCC[P+](c5ccccc5)(c5ccccc5)c5ccccc5)cc4)cc3)ccc2OC)c1.[Br-] | 930 nM | 210 nM | 2940 nM | 450 nM | Active | Active | Active | inactive | inactive | Active | – | Non-Toxic | 2 | 10 | – |
| COc1cccc(-c2cc(C(=O)Nc3cc4ccc(OCCCN(C)C)c(C)c4oc3=O)ccc2OC)c1 | 1800 nM | 850 nM | 1010 nM | 830 nM | – | Active | – | – | – | – | – | – | – | – | – |
| COc1cccc(-c2cc(C(=O)Nc3cc4ccc(OCCC[P+](c5ccccc5)(c5ccccc5)c5ccccc5)c(C)c4oc3=O)ccc2OC)c1.[Br-] | 800 nM | 310 nM | 1940 nM | 640 nM | Active | Active | Active | inactive | inactive | Active | – | Non-Toxic | – | – | 2 |
| COc1cccc(-c2cc(C(=O)Nc3ccc(-c4ccc(OCCCN(C)C)cc4)cc3)ccc2OC)c1 | 2140 nM | 2030 nM | 3530 nM | 1490 nM | – | Active | – | – | – | – | – | – | – | – | – |

More lines, in order of falling IC50 (MCF7 [2]), values ahead:

| IC50 (MCF7 [2]) | IC50 (SK-BR-3 [3]) | IC50 (PC-3) | IC50 (HCT-116) | Drug uptake [4] | Drug uptake [5] | inhibition (Heat shock protein HSP90 [7]) | inhibition (Heat shock protein HSP90 [8]) | inhibition (Heat shock protein HSP90 [9]) | inhibition (Heat shock protein HSP90 [12]) | SMILES | Ratio IC50 (MCF7 [1]) | Activity (Heat shock protein HSP90 [6]) | Ratio IC50 (MCF7 [10]) | Ratio IC50 (SK-BR-3 [11]) | Ratio IC50 (MCF7 [13]) |
| --- | --- | --- | --- | --- | --- | --- | --- | --- | --- | --- | --- | --- | --- | --- | --- |
| 340 nM | 250 nM | – | – | – | Active | – | – | – | – | COc1cccc(-c2cc(C(=O)N[C@H]3CC[C@H](c4ccc(OCCCN(C)C)cc4)CC3)ccc2OC)c1 | – | – | – | – | – |
| 170 nM | 230 nM | 1560 nM | 380 nM | Active | Active | Active | inactive | inactive | – | COc1cccc(-c2cc(C(=O)N[C@H]3CC[C@H](c4ccc(OCCC[P+](c5ccccc5)(c5ccccc5)c5ccccc5)cc4)CC3)ccc2OC)c1.[Br-] | 2 | Non-Toxic | – | – | – |
